# Most compounds without a hit are left out; they make up all but 12% or so of the library.
# L major viab: Leishmania major promastigote growth inhibition, primary screen; AID 1063, 2008; Leishmania major promastigotes, resazurin fluorescence viability; actives 9% (n = 200,000); inhibition, % at 10 µM; in the data active = inhibition above about 50%;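 note: promastigotes grown with compound for 44 hours at 28 °C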
# Cl transport mod: KCC2 cotransporter modulators, thallium flux, primary screen, cell-based, HEK293 KCC2, FluoZin-2 fluorescence, MLSMR | actives 2.2% (n = 190,000) | B-score of Tl+ flux slope (higher = more flux/activation; lower = inhibition) at 10 µM | Solute carrier family 12 member 5 (Homo sapiens), Q9H2X9 | KCC2 cells, thallium flux FluoZin-2 fluorescence;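 active = thallium flux slope and its plate-corrected score both differing from the plate sample mean at a set confidence after two filtering rounds, in either direction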;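 note: slope of fluorescence scaled to starting intensity during 10 to 20 s after thallium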
# WT yeast gro inh: growth inhibition of WT strain, primary screen, mitochondrial fusion inhibitor project, WT and mutant strains, chemical genetic. mitochondrial fusion phenotypic screen. inhibition, % at 10 µM. actives 2.1% (n = 190,000); in the data active = inhibition above about 58%; tested in S. cerevisiae
# Diaphorase act: compounds boosting diaphorase resazurin reduction – biochemical, uHTS, resorufin fluorescence, counter-screen for diaphorase-coupled primary assays, primary screen; Diaphorase/resazurin coupled assay, 16 min; hits give high values; 1 = vehicle wells, 0 = NADH-free wells; activation factor at 20 µM; actives 0.005% (n = 190,000); AID 1229, 2008;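 active = diaphorase activity raised at least twofold by the compound at 20 µM; inactive = activation factor below 2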
#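 Test system: Clostridium kluyveri diaphorase, purified enzyme; input: enzyme 0.07 U/mL final; buffer or medium: 50 mM HEPES pH 7.4 with 4.542 mM MgCl2, 0.005% Tween 20; also added: 0.114 mM NADH and 0.1 mM resazurin, final amounts; schedule: 16 min enzyme reaction, ambient temperature; technique: fluorescence of resorufin, 544 nm excitation, 590 nm emission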
# ROMK mod: ROMK potassium channel modulators, primary screen, cell-based, thallium flux, MLSMR library | Tet-inducible ROMK, thallium flux fluorescence; actives lie on both sides | B-score at 10 µM | actives 2% (n = 130,000) | AID 1918, 2009;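 active = signal ratio slope over the read window, or its plate-corrected B-score, at least 3 SD from the plate mean, either direction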;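 note: B-score of the F/F0 ratio slope over 7 to 12 s after thallium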
# Diaph inh CS: diaphorase inhibitors and chemical oxidizers, primary screen, counter-screen for diaphorase-coupled primary assays, biochemical, uHTS, resorufin fluorescence; diaphorase resazurin-to-resorufin fluorescence, NADH, 16 min; bacterial (C. kluyveri) enzyme, not human; inhibition, % at 20 µM; actives 0.69% (n = 190,000); AID 1217, 2008;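 active = primary screen inhibition at 20 µM above a set limit, cut at about 50% in these data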
#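 Assay system: diaphorase enzyme from Clostridium kluyveri; Input: enzyme working solution with 0.14 U/mL diaphorase; Timing: 16 min at room temperature; Technique: resorufin fluorescence, excitation 544 nm, emission 590 nm; Benchmarks: positive control minus NADH, DMSO neutral control.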
# Hits are given with their value; – = inactive; · = not tested or not shown.
SMILES,L major viab,Cl transport mod,WT yeast gro inh,Diaphorase act,ROMK mod,Diaph inh CS
Cc1cc(C)c(S(C)(=O)=O)c(Sc2ccc(Cl)cc2)n1,–,·,–,–,·,–
CCCCC1CCC(C(=O)OCC(=O)Nc2ccc(S(N)(=O)=O)cc2)CC1 (configuration not stated),52,–,–,–,·,–
Cc1cccc(Oc2nc(CN3CCOCC3)nc3sc4c(c23)CCCC4)c1,99,–,–,–,–,–
C=CCn1c(NCc2ccc3c(c2)OCO3)nc2ccccc21,97.8,–,–,–,–,–
CCOc1ccc(N(CC(=O)NCCc2ccc(Cl)cc2)S(=O)(=O)c2c(C)[nH]c(=O)[nH]c2=O)cc1,–,–,–,–,–,–
COc1ccc(S(=O)(=O)Nc2ccc(F)cc2)cc1N(C)S(=O)(=O)c1ccc(Cl)cc1,100,–,–,–,–,–
CCOC(=O)Cc1csc(Nc2c(C)n(C)n(-c3ccccc3)c2=O)n1,–,–,–,–,·,–
Cc1ccc(S(=O)(=O)CCc2nnc(NC(=O)c3ccccn3)s2)cc1,82,·,–,–,–,–
Fc1ccccc1C1c2cccn2CCN1C(=S)Nc1ccc(Br)cc1 (configuration not stated),–,–,62,–,–,–
O=c1c2cc(F)ccc2[nH]c(=S)n1CCCN1CCOCC1,–,6.4,–,–,·,–
Cc1ccc(Nc2nc(NCCCN3CCOCC3)nc(N)c2[N+](=O)[O-])cc1C,52,–,–,–,·,–
N#Cc1cn(CC(=O)NCCc2c[nH]c3ccccc23)c2ccccc12,88,–,–,–,–,–
Cn1cc(/C=C2\SC(=S)N(NC(=O)c3cccc(Cl)c3)C2=O)c2ccccc21,·,–,·,·,·,·
O=C(N/N=C/c1ccc(N2CCOCC2)o1)c1cccc([N+](=O)[O-])c1,–,–,–,–,–,75.9
COc1ccc(C2CC(c3ccccc3)=NN2C(=O)COC(=O)c2nc3nc(C)cc(C)n3n2)cc1 (configuration not stated),–,–,–,–,–,–
C=CCN=Cc1c(C)[nH]n(-c2ccccc2)c1=O,–,–,–,–,·,–
O=C(O)CCC(=O)Nc1ccc(Br)cc1C(=O)c1ccc(Cl)cc1,·,–,·,·,·,·
C/C(=C\c1ccccc1)CN1CCN(Cc2ccc(C)o2)C(CCO)C1 (configuration not stated),83,–,–,–,–,–
CCn1c(NCc2ccc3c(c2)OCO3)nc2ccccc21,77.7,–,–,–,·,–
CN(C)c1ccc(P(=O)(OCc2ccccc2)C(O)c2ccc(Br)cc2)cc1 (configuration not stated),·,–,·,·,·,·
COc1ccc(C(c2nnnn2CCc2ccccc2)N2CCN(C3CCCC3)CC2)cc1 (configuration not stated),99,–,–,–,·,–
COc1cc(CCCN2C(N)=NC[C@H]2Cc2ccc(O)cc2)cc(OC)c1OC,·,–,·,·,·,·
Cn1cc(CN2CCC(O)CC2)c(-c2ccc(Oc3ccccc3)cc2)n1,81,–,–,–,–,–
CCOC(=O)c1c(C)n(-c2ccc(C)cc2)c2ccc(O)c(CN(C)C)c12,98.6,–,–,–,–,–
Fc1ccc(-c2csc3[n+]2CCS3)cc1,–,–,70,–,–,–
COC(=O)c1cc(OC)c(OC)cc1NC(=O)c1ccccc1C,–,–,–,–,–,–
Cc1ccc(Cl)cc1NC1=C/C(=N\S(=O)(=O)c2cccs2)c2ccccc2C1=O,100.4,–,96.3,–,–,–
CCOc1cc(/C=N/NC(N)=S)cc(Br)c1OCc1ccccc1C,100,–,–,–,–,–
CCOc1ccccc1CN1CCN(Cc2nc3c(s2)CCCC3)CC1CCO (configuration not stated),–,–,–,·,–,·

# Screening results as filed in PubChem BioAssay.
